The text below walks through data of ChEMBL document CHEMBL2346497, “Synthesis of novel cognition enhancers with pyrazolo[5,1-c][1,2,4]benzotriazine core acting at γ-aminobutyric acid type A (GABA(A)) receptor” (Bioorg Med Chem, 2013).

The source made the active and inactive calls. No cut-off for these calls is given here.

Series [1] relates to Rattus norvegicus. Nature of the series: Procognitive effect in Harlan Wistar rat assessed as exploring time of familiar rat during social investigatory behaviour at 1 mg/kg, po administered 30 mins prior to testing measured for 5 mins by social learning test (reference value: 27.6 secs). It is filed as functional.
The target in series [2] is T1, GABA-A receptor; alpha-1/beta-2/gamma-2 (Homo sapiens, UniProt P14867+P18507+P47870).
T1 sequence (P14867 whole entry): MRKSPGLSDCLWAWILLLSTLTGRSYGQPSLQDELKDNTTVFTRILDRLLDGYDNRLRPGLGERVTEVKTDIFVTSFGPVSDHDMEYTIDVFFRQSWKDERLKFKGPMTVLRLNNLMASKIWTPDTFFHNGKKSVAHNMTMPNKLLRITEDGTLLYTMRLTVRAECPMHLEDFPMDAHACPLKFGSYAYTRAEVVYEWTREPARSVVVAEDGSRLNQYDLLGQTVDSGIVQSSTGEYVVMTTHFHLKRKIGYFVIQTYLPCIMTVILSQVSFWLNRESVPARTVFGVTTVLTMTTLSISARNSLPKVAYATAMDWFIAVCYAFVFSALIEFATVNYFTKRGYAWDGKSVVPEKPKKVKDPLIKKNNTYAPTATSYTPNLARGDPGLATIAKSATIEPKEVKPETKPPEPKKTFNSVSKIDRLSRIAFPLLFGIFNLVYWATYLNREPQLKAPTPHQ
T1 sequence (P47870 whole entry): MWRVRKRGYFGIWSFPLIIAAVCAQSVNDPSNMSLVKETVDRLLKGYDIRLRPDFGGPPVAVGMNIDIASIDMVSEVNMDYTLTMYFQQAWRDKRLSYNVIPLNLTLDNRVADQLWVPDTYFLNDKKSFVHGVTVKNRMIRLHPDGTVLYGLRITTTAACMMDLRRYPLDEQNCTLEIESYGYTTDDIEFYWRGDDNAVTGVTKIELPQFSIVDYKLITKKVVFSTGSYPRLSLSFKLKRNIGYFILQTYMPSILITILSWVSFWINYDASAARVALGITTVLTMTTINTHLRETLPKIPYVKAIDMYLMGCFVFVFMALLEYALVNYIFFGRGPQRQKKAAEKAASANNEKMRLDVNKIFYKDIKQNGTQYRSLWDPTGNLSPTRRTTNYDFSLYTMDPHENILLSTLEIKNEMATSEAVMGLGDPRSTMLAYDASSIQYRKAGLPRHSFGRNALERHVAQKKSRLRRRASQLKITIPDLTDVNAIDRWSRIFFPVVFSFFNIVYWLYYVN
T1 sequence (P18507 whole entry): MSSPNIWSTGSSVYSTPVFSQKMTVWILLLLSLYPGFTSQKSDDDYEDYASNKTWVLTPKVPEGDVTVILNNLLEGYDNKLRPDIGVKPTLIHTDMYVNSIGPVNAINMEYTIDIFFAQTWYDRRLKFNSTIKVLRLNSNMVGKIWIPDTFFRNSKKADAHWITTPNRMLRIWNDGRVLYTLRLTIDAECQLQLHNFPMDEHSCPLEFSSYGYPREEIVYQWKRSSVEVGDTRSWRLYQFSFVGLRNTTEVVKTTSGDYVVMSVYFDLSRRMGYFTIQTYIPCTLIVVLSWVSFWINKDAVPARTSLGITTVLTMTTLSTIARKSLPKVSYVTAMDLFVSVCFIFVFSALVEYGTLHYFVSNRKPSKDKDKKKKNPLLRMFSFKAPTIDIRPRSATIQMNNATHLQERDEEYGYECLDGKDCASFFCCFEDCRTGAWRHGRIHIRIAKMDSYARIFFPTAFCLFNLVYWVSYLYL
The experiment in a line: Displacement of [3H]Ro15-1788 from recombinant GABA-A alpha1beta2gamma2 receptor benzodiazepine binding site (unknown origin) after 1 hr. It is filed as protein-complex assay. A digest of the protocol: (§1)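 Membranes came from clonal mammalian cell lines expressing α1β2γ2, α2β2γ2 or α5β3γ2 receptors, grown in MEM/EBSS with 10% FCS at 37 °C. Membranes were resuspended in 10 mM potassium phosphate, pH 7.4, with 100 mM KCl. Assays used 1–2 nM [3H]Ro15-1788 and test compound from 10^-9 to 10^-5 M, at least six concentrations. Diazepam at 10^-5 M defined nonspecific binding. Incubation ran 1 h at 4 °C. Single-point % inhibition was measured at 10 µM, and Ki by curve fitting; n = 5, in duplicate.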
Background: Displacement assays read how much labelled ligand stays bound in the presence of the test substance.

Series [3] has as its target T2, Gamma-aminobutyric acid receptor subunit alpha-5 (Homo sapiens, UniProt P18507+P31644+P47870).
T2 sequence (P31644 whole entry): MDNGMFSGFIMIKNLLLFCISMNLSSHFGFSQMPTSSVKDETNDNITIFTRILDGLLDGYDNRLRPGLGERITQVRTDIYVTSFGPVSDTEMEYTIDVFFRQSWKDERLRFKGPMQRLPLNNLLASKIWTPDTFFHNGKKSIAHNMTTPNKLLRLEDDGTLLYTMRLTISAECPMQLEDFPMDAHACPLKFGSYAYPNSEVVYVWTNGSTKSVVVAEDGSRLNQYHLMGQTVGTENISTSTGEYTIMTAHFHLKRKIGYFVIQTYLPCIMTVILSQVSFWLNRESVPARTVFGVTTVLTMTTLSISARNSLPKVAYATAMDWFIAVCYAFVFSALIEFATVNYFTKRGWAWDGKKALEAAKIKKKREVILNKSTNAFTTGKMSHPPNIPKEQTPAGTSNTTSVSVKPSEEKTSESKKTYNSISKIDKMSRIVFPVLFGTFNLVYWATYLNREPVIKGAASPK
The experiment in a line: Displacement of [3H]Ro15-1788 from recombinant GABA-A alpha5beta2gamma2 receptor benzodiazepine binding site (unknown origin) after 1 hr.

The subject of series [4] is Rattus norvegicus. Nature of the series: Procognitive effect in Harlan Wistar rat assessed as exploring time of familiar rat during social investigatory behaviour at 0.3 mg/kg, po administered 30 mins prior to testing measured for 5 mins by social learning test (reference value: 27.6 secs). It is filed as functional.
The subject of series [5] is Rattus norvegicus. The experiment in a line: Procognitive effect in Harlan Wistar rat assessed as exploring time of familiar rat during social investigatory behaviour at 10 mg/kg, po administered 30 mins prior to testing measured for 5 mins by social learning test (reference value: 27.6 secs). The class given is functional.
Series [6] has as its system Mus musculus. Nature of the series: Antiamnesic activity in CD1 albino mouse assessed as reversal of scopolamine-induced amnesia at 0.1 mg/kg, po administered 30 mins prior to scopolamine challenge measured after 24 hrs by passive avoidance test. It is filed as functional, organism-based. Also on record: dose 0.1 mg/kg. A digest of the protocol: (§2)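 Step-through passive avoidance in male CD-1 mice (22–24 g). Test drugs were given po, suspended in 1% carboxymethylcellulose at 10 ml/kg, 30 min before the training session. For the antiamnesic arm, scopolamine 1.5 mg/kg was injected immediately after punishment. Retention latency was compared with CMC-treated controls, n = 10–12 mice per group.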

Series [7] deals with Rattus norvegicus. The experiment in a line: Procognitive effect in Harlan Wistar rat assessed as decrease in exploring time of unfamiliar rat during social investigatory behaviour at 0.3 to 10 mg/kg, po administered 30 mins prior to testing measured for 5 mins by social learning test relative to control. The class given is functional, organism-based.
The test system of series [8] is Mus musculus. The experiment in a line: Anticonvulsant activity in CD1 albino mouse assessed as protection against pentylenetetrazole-induced convulsions at 1 mg/kg, po administered 30 mins prior to pentylenetetrazole challenge measured over 30 mins (reference value: 7.1%). The class given is functional.
For series [9], the target named is GABA A receptor alpha-2/beta-2/gamma-2 (Homo sapiens) (UniProt P47870+P18507+P47869). The experiment in a line: Displacement of [3H]Ro15-1788 from recombinant GABA-A alpha2beta2gamma2 receptor benzodiazepine binding site (unknown origin) at 10 uM after 1 hr relative to control. The class given is protein-complex assay. A digest of the protocol: as §1
Series [10] in a line: Displacement of [3H]Ro15-1788 from GABA-A receptor benzodiazepine binding site in bovine cerebral cortex membranes after 1 hr. The class given is cell membranes, Bos taurus, Membrane.
The subject of series [11] is Mus musculus. Nature of the series: Cognitive enhancing effect in CD1 albino mouse assessed as increase in retention latency at 0.1 to 10 mg/kg, po administered 30 mins prior to testing measured after 24 hrs by passive avoidance test relative to control. The class given is functional, organism-based. A digest of the protocol:
as §2

The subject of series [12] is Mus musculus. The experiment in a line: Neurotoxicity in CD1 albino mouse assessed as decrease in number of falls from rotating rod at 10 mg/kg, po by rota-rod test relative to control. The class given is toxicity, organism-based. Also on record: dose 10 mg/kg, route oral. Particulars: in vivo, TDE = time-dependent effect. A digest of the protocol: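 Motor coordination was tested on a rota-rod turning at 24 rpm in male CD-1 mice dosed po in 1% CMC. Falls within 30 s were counted at a pretest and at 15, 30, 45 and 60 min after dosing. Each value is the mean of five mice, compared with CMC-treated controls.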
Background: Falling from the rotarod earlier than controls is read as motor impairment.

Series [13] deals with Mus musculus. The experiment in a line: Anxiolytic activity in CD1 albino mouse assessed as increase in time spent in illuminated side at 1 mg/kg, po administered 30 mins prior to testing measured for 5 mins by light-dark box test. The class given is functional, organism-based. Also on record: dose 1 mg/kg. A digest of the protocol: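 Light/dark box: two equal acrylic compartments, one lit by a 60 W lamp, joined by a floor-level opening. Male CD-1 mice were dosed po in 1% CMC 30 min before the test, then placed in the centre of the lit side facing away from the dark side. Over 5 min, transfers and time in the light side were recorded, n = 8 mice per group.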

A word on the Ki: it is a dissociation constant, usually derived from enzyme kinetics or from competition with a known ligand. By inhibition is commonly meant the change of the read-out against control, counted positive when it falls. For the compound `[O-][n+]1nc2c(I)cnn2c2cc(NCc3cccnc3)ccc21`, the Time with Rattus norvegicus [1] is given as 43.7 s; with Rattus norvegicus [4], 29.4 s; in the series on Rattus norvegicus [5] it was 42.5 s. The Ki worked out at 0.45 nM in series [2], 24.9 nM in series [3] and 0.33 nM in series [10]. Also, the outcome with Mus musculus [6] and with Mus musculus [11] was Active. The outcome in the series with Rattus norvegicus [7] and in the series on Mus musculus [13] was inactive. Moreover, the results for the Activity with Mus musculus [8] and in the series with Mus musculus [12] were 0% and “tde”, respectively. In addition, the inhibition in series [9] came to 37%.
